Laboratory results: ChEMBL document CHEMBL4184277, “Substitution of terminal amide with 1H-1,2,3-triazole: Identification of unexpected class of potent antibacterial agents” (2018)
≈ marks a conversion by molar mass, not a printed value. Calls of active or inactive are those of the source. The rule behind the calls is not given here.

How the values were obtained:
Klebsiella pneumoniae = test: Antibacterial activity against Klebsiella pneumoniae ATCC 700603 after 24 hrs by broth microdilution method; type: functional; details: Klebsiella pneumoniae, 700603, 24 h
Outline: (§1)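 Broth microdilution run to the standard NCCLS-recommended procedure, applied to all newly synthesized compounds, with a panel that included four Gram-positive strains.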

Staphylococcus aureus [1] = test: Antibacterial activity against Staphylococcus aureus ATCC 25923 after 24 hrs by broth microdilution method; type: functional; details: ATCC 25923, 24 h; outline: as §1
Escherichia coli = test: Antibacterial activity against Escherichia coli ATCC 25922 after 24 hrs by broth microdilution method; type: functional; details: ATCC 25922, 24 h; outline: as §1
Bacillus subtilis = test: Antibacterial activity against Bacillus subtilis ATCC 9372 after 24 hrs by broth microdilution method; type: functional; details: ATCC 9372, 24 h; outline: as §1
Staphylococcus aureus [2] = test: Antibacterial activity against penicillin-resistant Staphylococcus aureus after 24 hrs by broth microdilution method; type: functional
Staphylococcus aureus [3] = test: Antibacterial activity against methicillin-resistant Staphylococcus aureus ATCC 43300 after 24 hrs by broth microdilution method; type: functional; details: ATCC 43300, 24 h
[4] = biological target: T1, Cell division protein FtsZ (Bacillus subtilis) (UniProt A5Z1V5); test: Inhibition of FtsZ in Bacillus subtilis ATCC 9372 assessed as filamentation
T1 sequence (whole entry): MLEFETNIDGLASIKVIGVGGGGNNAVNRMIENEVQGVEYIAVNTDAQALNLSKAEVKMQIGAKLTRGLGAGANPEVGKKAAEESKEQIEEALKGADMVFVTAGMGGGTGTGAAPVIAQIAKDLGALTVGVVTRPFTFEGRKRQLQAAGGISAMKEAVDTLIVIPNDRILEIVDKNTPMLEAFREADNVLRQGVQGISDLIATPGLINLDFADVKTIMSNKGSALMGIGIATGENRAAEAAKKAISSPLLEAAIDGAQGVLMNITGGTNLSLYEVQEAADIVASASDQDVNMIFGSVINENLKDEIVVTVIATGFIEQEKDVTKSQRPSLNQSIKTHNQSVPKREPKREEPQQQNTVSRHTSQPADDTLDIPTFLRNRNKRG

[5] = biological target: T2, Cell division protein FtsZ (Staphylococcus aureus) (UniProt P0A031); test: Inhibition of FtsZ in Staphylococcus aureus assessed as ballooning
T2 sequence (whole entry): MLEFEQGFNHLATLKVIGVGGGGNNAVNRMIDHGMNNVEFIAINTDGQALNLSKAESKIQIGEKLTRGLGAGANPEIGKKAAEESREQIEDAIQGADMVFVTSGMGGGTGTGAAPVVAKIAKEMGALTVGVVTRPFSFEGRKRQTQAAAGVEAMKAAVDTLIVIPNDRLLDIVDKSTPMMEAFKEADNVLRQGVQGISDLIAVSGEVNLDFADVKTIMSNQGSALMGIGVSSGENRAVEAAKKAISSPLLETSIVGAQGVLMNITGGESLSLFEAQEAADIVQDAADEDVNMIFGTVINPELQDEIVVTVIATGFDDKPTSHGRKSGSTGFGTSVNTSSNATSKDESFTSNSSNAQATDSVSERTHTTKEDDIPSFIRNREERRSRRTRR

[6] = biological target: T1, Cell division protein FtsZ (Bacillus subtilis); test: Inhibition of FtsZ in Bacillus subtilis ATCC 9372 assessed as filamentation at 1 ug/ml

Row | Compound | MIC (Klebsiella pneumoniae) [µg/mL] | MIC (Staphylococcus aureus [1]) [µg/mL] | MIC (Escherichia coli) [µg/mL] | MIC (Bacillus subtilis) [µg/mL] | MIC (Staphylococcus aureus [2]) [µg/mL] | MIC (Staphylococcus aureus [3]) [µg/mL] | inhibition [4] | inhibition [5] | inhibition [6]
1 | CCCCC(CC)COc1cccc(-c2nnco2)c1 (racemic) | 16 (≈ 58.3 µM) | 32 (≈ 117 µM) | > 64 | 16 (≈ 58.3 µM) | – | – | – | – | –
2 | CCCCC(CC)COc1cccc(-c2cn(C)nn2)c1 (stereo not given) | 4 (≈ 13.9 µM) | 64 (≈ 223 µM) | > 64 | 32 (≈ 111 µM) | > 64 | 32 (≈ 111 µM) | – | – | –
3 | Clc1ccc(OCCCCOc2cccc(-c3c[nH]nn3)c2)cc1 | > 64 | > 64 | > 64 | > 64 | > 64 | > 64 | – | – | –
4 | CCCCC(CC)COc1cccc(-c2cnnn2C)c1 (stereo not given) | 16 (≈ 55.7 µM) | 64 (≈ 223 µM) | > 64 | 64 (≈ 223 µM) | > 64 | > 64 | – | – | –
5 | CCCCC(CC)COc1cccc(Cn2cncn2)c1 (racemic) | 16 (≈ 55.7 µM) | 16 (≈ 55.7 µM) | > 64 | 16 (≈ 55.7 µM) | 32 (≈ 111 µM) | 32 (≈ 111 µM) | inactive | Active | –
6 | Clc1cccc(COc2cccc(Cn3cnnn3)c2)c1 | > 64 | > 64 | > 64 | > 64 | > 64 | > 64 | – | – | –
7 | Clc1ccc(COc2cccc(Cn3cncn3)c2)cc1 | 64 (≈ 214 µM) | > 64 | > 64 | > 64 | > 64 | > 64 | – | – | –
8 | Cc1cccc(COc2ccc(F)c(-c3c[nH]nn3)c2F)c1 | 64 (≈ 212 µM) | 32 (≈ 106 µM) | > 64 | 32 (≈ 106 µM) | 32 (≈ 106 µM) | 16 (≈ 53.1 µM) | – | – | –
9 | CCCCCCCCOc1cccc(-c2c[nH]nn2)c1 | 4 (≈ 14.6 µM) | 4 (≈ 14.6 µM) | > 64 | 2 (≈ 7.32 µM) | 4 (≈ 14.6 µM) | 4 (≈ 14.6 µM) | inactive | Active | –
10 | Fc1ccc(OCCCCOc2ccc(Cl)cc2)c(F)c1-c1c[nH]nn1 | > 64 | > 64 | > 64 | > 64 | > 64 | > 64 | – | – | –
11 | Cc1cccc(COc2cccc(-c3c[nH]nn3)c2)c1 | 32 (≈ 121 µM) | 32 (≈ 121 µM) | > 64 | 32 (≈ 121 µM) | 32 (≈ 121 µM) | 16 (≈ 60.3 µM) | – | – | –
12 | CCOc1cccc(-c2c[nH]nn2)c1 | > 64 | > 64 | > 64 | > 64 | > 64 | > 64 | – | – | –
13 | Clc1cccc(COc2cccc(Cn3cncn3)c2)c1 | 64 (≈ 214 µM) | > 64 | > 64 | > 64 | > 64 | > 64 | – | – | –
14 | CCCCC(CC)COc1ccc(-c2c[nH]nn2)cc1 (stereo not given) | 4 (≈ 14.6 µM) | 4 (≈ 14.6 µM) | > 64 | 2 (≈ 7.32 µM) | 4 (≈ 14.6 µM) | 4 (≈ 14.6 µM) | inactive | Active | –
15 | CCCCC(CC)COc1cccc(-c2n[nH]c(=O)o2)c1 (racemic) | 4 (≈ 13.8 µM) | 4 (≈ 13.8 µM) | > 64 | 4 (≈ 13.8 µM) | 8 (≈ 27.6 µM) | 8 (≈ 27.6 µM) | inactive | Active | –
16 | Cc1ccc(COc2ccc(F)c(-c3c[nH]nn3)c2F)cc1 | > 64 | 32 (≈ 106 µM) | > 64 | 32 (≈ 106 µM) | 32 (≈ 106 µM) | 16 (≈ 53.1 µM) | – | – | –
17 | Clc1ccc(COc2cccc(-c3c[nH]nn3)c2)cc1 | > 64 | > 64 | > 64 | > 64 | > 64 | > 64 | – | – | –
18 | CCCCC(CC)COc1cccc(Cn2cnnn2)c1 (racemic) | 8 (≈ 27.7 µM) | > 64 | > 64 | > 64 | > 64 | > 64 | – | – | –
19 | CCCCC(CC)COc1cccc(C(N)=O)c1 (racemic) | 8 (≈ 32.1 µM) | 16 (≈ 64.2 µM) | > 64 | 16 (≈ 64.2 µM) | 16 (≈ 64.2 µM) | 16 (≈ 64.2 µM) | – | – | –
20 | c1ccc(COc2cccc(-c3c[nH]nn3)c2)cc1 | 64 (≈ 255 µM) | > 64 | > 64 | > 64 | > 64 | > 64 | – | – | –

Row | Compound | MIC (Klebsiella pneumoniae) [µg/mL] | MIC (Staphylococcus aureus [1]) [µg/mL] | MIC (Escherichia coli) [µg/mL] | MIC (Bacillus subtilis) [µg/mL] | MIC (Staphylococcus aureus [2]) [µg/mL] | MIC (Staphylococcus aureus [3]) [µg/mL] | inhibition [4] | inhibition [5] | inhibition [6]
21 | CCCCC(CC)COc1cccc(-c2c[nH]nn2)c1 (racemic) | 4 (≈ 14.6 µM) | 2 (≈ 7.32 µM) | > 64 | 2 (≈ 7.32 µM) | 4 (≈ 14.6 µM) | 4 (≈ 14.6 µM) | – | Active | inactive
22 | Clc1cccc(COc2cccc(-c3c[nH]nn3)c2)c1 | 16 (≈ 56 µM) | 16 (≈ 56 µM) | > 64 | 16 (≈ 56 µM) | 32 (≈ 112 µM) | 16 (≈ 56 µM) | – | – | –
23 | CCCCC(CC)COc1ccccc1-c1c[nH]nn1 (stereo not given) | 8 (≈ 29.3 µM) | 8 (≈ 29.3 µM) | > 64 | 8 (≈ 29.3 µM) | 8 (≈ 29.3 µM) | 8 (≈ 29.3 µM) | inactive | Active | –
24 | NC(=O)c1c(F)ccc(OCC2COc3ccc(Cl)cc3O2)c1F (stereo not given) | – | – | – | – | – | 0.5 (≈ 1.41 µM) | – | – | –
25 | Fc1ccc(OCc2ccc(Cl)cc2)c(F)c1-c1c[nH]nn1 | > 64 | > 64 | > 64 | > 64 | > 64 | > 64 | – | – | –
26 | NC(=O)c1c(F)ccc(OCc2nc(-c3ccc(Cl)cc3)c(Br)o2)c1F | – | – | – | – | – | 0.06 (≈ 0.135 µM) | – | – | –
27 | CCCCC(CC)COc1ccc(F)c(C(N)=O)c1F (stereo not given) | 4 (≈ 14 µM) | 4 (≈ 14 µM) | > 64 | 2 (≈ 7.01 µM) | 8 (≈ 28 µM) | 2 to 4 (≈ 7.01 to 14 µM) | – | – | –
28 | Cc1cccc(COc2cccc(Cn3cncn3)c2)c1 | > 64 | > 64 | > 64 | > 64 | > 64 | > 64 | – | – | –
29 | Fc1cccc(COc2ccc(F)c(-c3c[nH]nn3)c2F)c1 | > 64 | 64 (≈ 210 µM) | > 64 | > 64 | 64 (≈ 210 µM) | > 64 | – | – | –
30 | Cc1ccc(COc2cccc(-c3c[nH]nn3)c2)cc1 | > 64 | 32 (≈ 121 µM) | > 64 | > 64 | > 64 | > 64 | – | – | –
31 | CCCCC(CC)COc1cccc(-c2ncno2)c1 (racemic) | > 64 | > 64 | > 64 | > 64 | > 64 | > 64 | – | – | –
32 | O=c1[nH]nc(-c2cccc(OCc3ccccc3)c2)o1 | > 64 | > 64 | > 64 | > 64 | > 64 | > 64 | – | – | –
33 | CCCCC(CC)COc1cccc(-c2cnn(C)n2)c1 (stereo not given) | > 64 | > 64 | > 64 | > 64 | > 64 | > 64 | – | – | –
34 | Fc1ccc(OCc2cccc(Cl)c2)c(F)c1-c1c[nH]nn1 | > 64 | 16 (≈ 49.7 µM) | > 64 | 16 (≈ 49.7 µM) | 16 (≈ 49.7 µM) | 8 (≈ 24.9 µM) | – | – | –
35 | Fc1ccc(OCc2nc(-c3ccc(Cl)cc3)c(Br)o2)c(F)c1-c1c[nH]nn1 | > 64 | > 64 | > 64 | > 64 | > 64 | > 64 | – | – | –
36 | Cc1ccc(COc2cccc(Cn3cncn3)c2)cc1 | > 64 | > 64 | > 64 | > 64 | > 64 | > 64 | – | – | –
37 | Fc1ccc(OCc2nc3cc(Cl)cnc3s2)c(F)c1-c1c[nH]nn1 | > 64 | > 64 | > 64 | > 64 | > 64 | > 64 | – | – | –
38 | O=[N+]([O-])c1ccc(COc2cccc(Cn3cncn3)c2)cc1 | > 64 | > 64 | > 64 | > 64 | > 64 | > 64 | – | – | –
39 | CCCCC(CC)COc1ccc(F)c(-c2c[nH]nn2)c1F (racemic) | 8 (≈ 25.9 µM) | 8 (≈ 25.9 µM) | > 64 | 4 (≈ 12.9 µM) | 8 (≈ 25.9 µM) | 4 (≈ 12.9 µM) | – | – | –
40 | NC(=O)c1c(F)ccc(OCc2nc3cc(Cl)cnc3s2)c1F | 0.25 (≈ 0.703 µM) | 0.5 (≈ 1.41 µM) | > 64 | 0.25 (≈ 0.703 µM) | 0.5 (≈ 1.41 µM) | 1 (≈ 2.81 µM) | – | – | –
